According to ChEMBL document CHEMBL4513216, “Probing the Open Global Health Chemical Diversity Library for Multistage-Active Starting Points for Next-Generation Antimalarials” (ACS Infect Dis, 2020):

Assay: Toxicity liver stage against HepG2, at 10uM
Format: cell-based
Parameters: test concentration 10 uM, cell line HepG2-A16-CD81EGFP
Conditions: human, HepG2-A16-CD81EGFP cells; read-out: INHIBITION
Method in brief: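 Uninfected HepG2-A16-CD81EGFP cells, 3 × 10^3 per well, 1536-well, plated on prespotted compound at 10 μM final, parasite-free screening media added to match infected plates; puromycin 10 μM positive, DMSO 0.5% negative; run in parallel with 48 h PbLuc assay at 37 °C, 5% CO2; viability by CellTiter-Glo luminescence, normalized to controls.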

| SMILES | cytotoxicity at 10 µM |
| --- | --- |
| CC[C@H]1CN2CC[C@H]1C[C@@H]2CNCc1ccc(N(C)C)cc1 | -5.66% |
| COCCNc1c(-c2ccc(Cl)cc2)c(=O)c1=O | -1.99% |
| CN(C)C(=O)CN1CCC2(CC1)CC(=O)c1c(ccc3ccccc13)O2 | 3.28% |
| O=S1(=O)c2cccnc2OC(Cc2ccccc2)CN1CC1CC1 (stereo not given) | -2.46% |
| CN1C(=O)C2(CC(=O)Nc3c2cnn3C(C)(C)C)c2ccccc21 (stereo not given) | -4.5% |
| Cn1ncc2c1NC(=O)CSC2c1ccc2c(c1)OCO2 (stereo not given) | 0.435% |
| CCSc1nc(N)c(NC(=O)c2ccc(C)cc2)c(=O)[nH]1 | -57.3% |
| O=c1c(S(=O)(=O)N2CCCC2)cccn1Cc1ccc(F)cc1Cl | 12% |
| COc1ccc(C(=O)NCC(C)(O)CCc2ccccc2)cc1 (stereo not given) | -7.39% |
| O=C(c1cc(Br)ccc1-n1cnnn1)N1CCCCC1 | -1.25% |
| O=c1[nH]c2c(c(=O)n1C1CCCCC1)CCC2Nc1ccccn1 (stereo not given) | -8.02% |
| CC1CCN(c2nc3ncc4c(c3c(=O)[nH]2)CC(C)(C)CC4=O)CC1 | 3.49% |
| CNC(=O)c1cc(S(=O)(=O)C(C)C)cs1 | 5.08% |
| COc1ccc(OC)c(C(C)Nc2ncnc3c2NC(=O)CN3)c1 (stereo not given) | 10.6% |
| CCC(=O)Nc1nnc(CCCOc2ccccc2)s1 | -0.834% |
| CC1(C(N)=O)CN(S(=O)(=O)c2cccc(F)c2)CCO1 (stereo not given) | 6.73% |
| COCC(=O)N1C[C@@H](c2cc(O)nc(C)n2)[C@H](c2ccccc2F)C1 | 5.62% |
| Cc1c[nH]nc1C1CN(c2cnccn2)CCO1 (stereo not given) | 4.34% |
| Cc1nccc(C2CCCN(S(=O)(=O)N3CCOCC3)C2)n1 (stereo not given) | 6.08% |
| CNC(=O)c1sc2ccccc2c1CC1CCCN1Cc1cnc(C)s1 (stereo not given) | 2.59% |
| Cc1ncc(-c2ccncc2)c(C2CCN(C(=O)c3ccno3)CC2)n1 | 2.08% |
| Cc1noc(C)c1-c1ccnc(C2CCN(C3CCOCC3)CC2)c1 | -28.7% |
| C[C@]1(O)CN(Cc2ncccc2F)CC[C@@H]1Oc1ccccc1 | -21% |
| CN1CCCCC1c1ncc2c(n1)CCN(Cc1ccc(F)cc1)C2 (stereo not given) | -17.6% |
| O=C(NCCO)Nc1cnc2cc(Cl)ccc2c1O | -30.2% |
| Fc1cccc(Cl)c1CN1CCC(c2n[nH]c3ncccc23)CC1 | -13.7% |
| CC(C)Cc1cc(C(=O)N2CCC(N3CCCC3)CC2)cc(O)n1 | 4.64% |
| Cc1noc(C(C)C)c1C(=O)NCC1CCCN1Cc1ccccc1 (stereo not given) | -4.45% |

| SMILES | cytotoxicity at 10 µM |
| --- | --- |
| Cc1[nH]ncc1CCCNC(=O)N1CCC(CC(N)=O)CC1 | 5.45% |
| CCNC(=O)c1ccc(NC2CCOC3(CCCC3)C2)nn1 (stereo not given) | -5% |
| Cc1cnc(C(NC(=O)NCc2nc(C3CC3)no2)C2CC2)s1 (stereo not given) | 4.34% |
| COCCN(Cc1ccc(C)o1)C(=O)Nc1nnc(C(F)F)s1 | 1.24% |
| CCN1CCN2CCCN(S(=O)(=O)c3cccc(F)c3)C2C1=O (stereo not given) | 5.18% |
| NC(=O)CN1CCN(S(=O)(=O)N2CCCC2c2ccco2)CC1 (stereo not given) | -3.48% |
| CN(CCC#N)C(=O)CN1CCCN(Cc2noc(C3CC3)n2)CC1 | 6.39% |
| CCCc1cc(N(CCOC)CC(F)F)n2ncnc2n1 | 4.81% |
| CCc1oc(C(=O)OC)cc1Cn1cccc(C(F)(F)F)c1=O | -2.13% |
| CN(CCCNC(=O)C1CCc2cn[nH]c2C1)c1ccccc1 (stereo not given) | -5.19% |
| CN(Cc1ccncc1)C(=O)Nc1cnn(CC(N)=O)c1 | -3.07% |
| COc1ccc(Cl)c(NCC(=O)NCC(=O)N2CCCC2)c1 | -5.7% |
| COCCn1cc(C(=O)N2CCCC2c2ccccc2C)ccc1=O (stereo not given) | 7.69% |
| CCOc1ccc(NS(=O)(=O)c2cc(C)c(C(=O)O)s2)cc1F | -3.24% |
| Cc1[nH]ncc1CCCNC(=O)Nc1ccccc1 | -2.2% |
| Cc1cc(N2CCN(C(=O)c3cc(Cl)c[nH]3)CC2)nc(C(C)C)n1 | 3.49% |
| CC(C)C(=O)NCCC(=O)N1CCN(c2ccccn2)CC1 | -6.13% |
| Cc1ccc(CNCc2c(C(C)C)nn(C)c2N2CCOCC2)s1 | -3.03% |
| CCOc1cncc(N2CCCC2c2nnc3n2CCCCC3)n1 (stereo not given) | -5.93% |
| O=C(NCCn1ccnc1)c1cncc(Br)c1 | 17.7% |
| CC(=O)NCCC(=O)NCC1(c2c(F)cccc2F)CCCC1 | -2.75% |
| CC(C)(C)CC(=O)Nc1ccc(S(C)(=O)=O)nc1 | -3.05% |
| CC1CCCCN1S(=O)(=O)NCc1cccnc1OC1CCCC1 (stereo not given) | -89.8% |
| CNC(=O)CCN1CCCC1c1ccccc1Br (stereo not given) | 15.3% |
| Cc1cc(C(=O)N2CCC(N3CCNC3=O)CC2)nn1C(C)(C)C | 5.56% |
| CCc1ccc(C(=O)O)cc1S(=O)(=O)N(C)c1cccc(C#N)c1 | -2.08% |
| CC(C)N(C)C(=O)c1ccc(Cl)c(NC(=O)COCC2CC2)c1 | 6.14% |
